Assay results as given in ChEMBL document CHEMBL1143171, “Structure-activity studies on 1,3-dioxane-2-carboxylic acid derivatives, a novel class of subtype-selective peroxisome proliferator-activated receptor alpha (PPARalpha) agonists” (Bioorg Med Chem, 2008).

What was measured:
[1] = biological target: T1, Peroxisome proliferator-activated receptor alpha (Homo sapiens, UniProt Q07869); test: Agonist activity at human PPARalpha expressed in CV1 cells by transactivation assay; assay type: functional, cell-based, CV-1
T1 sequence (Q07869 whole entry): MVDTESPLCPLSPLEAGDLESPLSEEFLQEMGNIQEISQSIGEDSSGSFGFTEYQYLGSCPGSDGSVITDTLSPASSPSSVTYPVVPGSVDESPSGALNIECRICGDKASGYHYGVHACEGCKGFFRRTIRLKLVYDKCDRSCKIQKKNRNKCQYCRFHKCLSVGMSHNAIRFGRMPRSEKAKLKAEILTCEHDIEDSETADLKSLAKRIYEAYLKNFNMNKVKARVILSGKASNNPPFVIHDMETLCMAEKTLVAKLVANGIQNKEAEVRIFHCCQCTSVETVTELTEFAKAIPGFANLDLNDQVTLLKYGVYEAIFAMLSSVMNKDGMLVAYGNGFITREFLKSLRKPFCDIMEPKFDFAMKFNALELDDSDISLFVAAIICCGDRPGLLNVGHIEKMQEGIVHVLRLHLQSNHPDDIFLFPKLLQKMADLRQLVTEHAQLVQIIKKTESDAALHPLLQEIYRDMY

[2] = biological target: T2, Peroxisome proliferator-activated receptor gamma (Homo sapiens) (UniProt P37231); test: Agonist activity at human PPARgamma expressed in CV1 cells at 10 uM by transactivation assay; assay type: functional, cell-based; details: CV-1
T2 sequence (whole entry): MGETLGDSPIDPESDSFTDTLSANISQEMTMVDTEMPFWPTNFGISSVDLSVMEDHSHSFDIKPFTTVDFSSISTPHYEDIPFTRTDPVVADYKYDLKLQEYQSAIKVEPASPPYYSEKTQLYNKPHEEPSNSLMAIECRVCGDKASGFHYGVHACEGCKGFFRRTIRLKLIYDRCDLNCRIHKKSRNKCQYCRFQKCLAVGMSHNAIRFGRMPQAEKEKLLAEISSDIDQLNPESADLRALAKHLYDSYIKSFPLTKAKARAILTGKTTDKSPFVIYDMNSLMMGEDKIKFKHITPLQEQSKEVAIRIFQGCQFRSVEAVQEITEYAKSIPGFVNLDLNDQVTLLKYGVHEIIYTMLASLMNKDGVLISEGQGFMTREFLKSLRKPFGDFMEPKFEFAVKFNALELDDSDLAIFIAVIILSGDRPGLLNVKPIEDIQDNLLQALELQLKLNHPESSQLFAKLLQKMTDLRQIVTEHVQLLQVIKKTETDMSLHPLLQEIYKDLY
How it was run: (§1)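 Human full-length PPAR subtype (pSG5) cotransfected into CV-1 cells with a PPRE (rat acyl-CoA oxidase, ×3)–TK firefly luciferase reporter and a Renilla TK control. Cells were cultured in DMEM/10% FBS at 37 °C under 5% CO2, then exposed to compound at 10 µM (0.1% DMSO final) for 48 h. The dual-luciferase read-out is given as a percentage of the positive control's maximum activity (n = 2).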

[3] = biological target: T3, Peroxisome proliferator-activated receptor delta (Homo sapiens) (UniProt Q03181); test: Agonist activity at human PPARdelta expressed in CV1 cells at 10 uM by transactivation assay; assay type: functional, cell-based; details: CV-1; how it was run: as §1
T3 sequence (whole entry): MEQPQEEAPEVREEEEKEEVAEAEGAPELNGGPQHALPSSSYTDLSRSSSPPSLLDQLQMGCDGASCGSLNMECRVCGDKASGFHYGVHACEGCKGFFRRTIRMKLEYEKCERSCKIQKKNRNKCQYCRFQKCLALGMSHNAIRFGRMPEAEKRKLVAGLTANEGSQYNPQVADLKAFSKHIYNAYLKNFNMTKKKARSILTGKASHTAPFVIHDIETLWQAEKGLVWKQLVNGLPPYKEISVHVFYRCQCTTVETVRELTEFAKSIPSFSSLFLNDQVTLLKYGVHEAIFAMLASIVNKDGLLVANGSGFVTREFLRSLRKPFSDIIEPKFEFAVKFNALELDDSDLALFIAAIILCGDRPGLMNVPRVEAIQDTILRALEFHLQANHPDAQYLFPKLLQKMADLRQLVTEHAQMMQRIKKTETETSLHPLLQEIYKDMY

[4] = biological target: T4, Peroxisome proliferator-activated receptor gamma (Homo sapiens, UniProt P37231); test: Agonist activity at human PPARgamma expressed in CV1 cells by transactivation assay; assay type: functional, cell-based, CV-1
T4 sequence (P37231 whole entry): T2 sequence (whole entry)

[5] = biological target: T5, Peroxisome proliferator-activated receptor alpha (Mus musculus, UniProt P23204); test: Agonist activity at mouse PPARalpha expressed in CV1 cells by transactivation assay; assay type: functional, cell-based, CV-1
T5 sequence (P23204 whole entry): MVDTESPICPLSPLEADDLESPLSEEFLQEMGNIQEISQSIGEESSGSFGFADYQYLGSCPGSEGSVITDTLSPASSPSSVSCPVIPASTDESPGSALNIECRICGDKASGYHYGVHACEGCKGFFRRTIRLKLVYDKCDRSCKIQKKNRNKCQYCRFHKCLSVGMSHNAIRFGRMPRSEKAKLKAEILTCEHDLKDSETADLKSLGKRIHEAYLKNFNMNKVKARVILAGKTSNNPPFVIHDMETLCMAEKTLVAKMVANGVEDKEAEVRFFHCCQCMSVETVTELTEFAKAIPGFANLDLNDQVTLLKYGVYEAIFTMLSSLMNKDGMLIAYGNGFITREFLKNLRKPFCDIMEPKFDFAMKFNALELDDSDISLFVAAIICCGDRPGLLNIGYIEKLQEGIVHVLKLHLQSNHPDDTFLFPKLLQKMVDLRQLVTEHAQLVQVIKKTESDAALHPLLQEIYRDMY

Mus musculus [6] = test: Hypoglycemic effect on diabetic KK-Ay mouse assessed as reduction of plasma glucose level at 1 mg/kg/day, po after 4 days; assay type: functional; design: scale not given: the % may be the effect or the level left
How it was run: (§2)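 Male KK-Ay mice, 10 weeks old and fed chow ad libitum, were dosed orally once daily for 4 days (n = 5) with suspensions in 0.5% methylcellulose. On the day after the last dose, nonfasted tail-vein plasma was assayed enzymatically for TG and glucose. Vena cava plasma taken under pentobarbital had lipoprotein cholesterol measured by HPLC with on-line enzymatic detection. Values are % change of the group mean from vehicle controls.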

Mus musculus [7] = test: Hypolipidemic effect on diabetic KK-Ay mouse assessed as reduction of plasma VLDL cholesterol level at 1 mg/kg/day, po after 4 days; assay type: functional; design: scale not given: the % may be the effect or the level left; how it was run: as §2
Mus musculus [8] = test: Hypolipidemic effect on diabetic KK-Ay mouse assessed as increase in plasma HDL cholesterol level at 1 mg/kg/day, po after 4 days; assay type: functional; how it was run: as §2
[9] = biological target: T6, Peroxisome proliferator-activated receptor gamma (Mus musculus) (UniProt P37238); test: Agonist activity at mouse PPARgamma expressed in CV1 cells at 10 uM by transactivation assay; assay type: functional, cell-based; details: CV-1
T6 sequence (whole entry): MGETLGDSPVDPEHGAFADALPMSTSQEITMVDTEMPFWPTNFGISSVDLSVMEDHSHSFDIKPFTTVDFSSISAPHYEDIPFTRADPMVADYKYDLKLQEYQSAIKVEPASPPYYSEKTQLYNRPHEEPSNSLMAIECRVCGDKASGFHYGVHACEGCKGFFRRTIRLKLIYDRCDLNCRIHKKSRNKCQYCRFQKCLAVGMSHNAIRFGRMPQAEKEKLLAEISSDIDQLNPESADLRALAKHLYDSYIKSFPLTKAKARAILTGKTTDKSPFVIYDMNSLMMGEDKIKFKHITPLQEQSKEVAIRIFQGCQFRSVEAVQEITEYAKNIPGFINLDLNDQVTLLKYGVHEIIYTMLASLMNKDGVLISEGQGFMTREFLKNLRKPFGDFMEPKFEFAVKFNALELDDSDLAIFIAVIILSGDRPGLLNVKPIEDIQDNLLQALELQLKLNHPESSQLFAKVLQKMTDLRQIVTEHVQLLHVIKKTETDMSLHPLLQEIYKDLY

Mus musculus [10] = test: Hypolipidemic effect on diabetic KK-Ay mouse assessed as reduction of plasma triglyceride level at 1 mg/kg/day, po after 4 days; assay type: functional; design: scale not given: the % may be the effect or the level left; how it was run: as §2
[11] = biological target: T7, Peroxisome proliferator-activated receptor delta (Homo sapiens, UniProt Q03181); test: Agonist activity at human PPARdelta expressed in CV1 cells by transactivation assay; assay type: functional, cell-based, CV-1
T7 sequence (Q03181 whole entry): T3 sequence (whole entry)

Mus musculus [12] = test: Hypolipidemic effect on diabetic KK-Ay mouse assessed as reduction of plasma triglyceride level at 300 mg/kg/day, po after 4 days; assay type: functional; design: scale not given: the % may be the effect or the level left; how it was run: as §2
Mus musculus [13] = test: Hypoglycemic effect on diabetic KK-Ay mouse assessed as reduction of plasma glucose level at 300 mg/kg/day, po after 4 days; assay type: functional; design: scale not given: the % may be the effect or the level left; how it was run: as §2
Mus musculus [14] = test: Hypolipidemic effect on diabetic KK-Ay mouse assessed as reduction of plasma VLDL cholesterol level at 300 mg/kg/day, po after 4 days; assay type: functional; design: scale not given: the % may be the effect or the level left; how it was run: as §2
Mus musculus [15] = test: Hypolipidemic effect on diabetic KK-Ay mouse assessed as increase in plasma HDL cholesterol level at 300 mg/kg/day, po after 4 days; assay type: functional; how it was run: as §2

Row | EC50 [1] [µM] | Activity [2] [%] | Activity [3] [%] | EC50 [4] [µM] | SMILES | other results
1 | 0.3 | 25 | 0 | – | Cc1ccc(-c2nc(CCCC[C@H]3CO[C@@](C)(C(=O)O)OC3)c(C)s2)cc1 | –
2 | 0.3 | 23 | 5 | – | Cc1ccccc1-c1nc(CCCC[C@H]2CO[C@@](C)(C(=O)O)OC2)c(C)o1 | –
3 | 0.03 | 34 | 16 | – | Cc1cccc(-c2nc(CCCC[C@H]3CO[C@@](C)(C(=O)O)OC3)c(C)o2)c1 | –
4 | 0.3 | – | 0 | 100 | Cc1oc(-c2ccccc2)nc1CCCC[C@H]1CO[C@@](C)(C(=O)O)OC1 | EC50 [5]: 1 µM; Activity (Mus musculus [6]): -12%; Activity (Mus musculus [7]): -29%; Activity (Mus musculus [8]): 36%; Activity [9]: 11%; Activity (Mus musculus [10]): -46%
5 | – | – | – | 3 | CC(C)(Oc1ccc(CCNC(=O)c2ccc(Cl)cc2)cc1)C(=O)O [BEZAFIBRATE] | EC50 [11]: 30 µM
6 | 0.03 | 21 | 9 | – | Cc1oc(-c2ccc(Cl)cc2)nc1CCCC[C@H]1CO[C@@](C)(C(=O)O)OC1 | –
7 | 0.03 | – | 3 | 10 | CCc1oc(-c2ccc(C)cc2)nc1CCCC[C@H]1CO[C@@](C)(C(=O)O)OC1 | –

Row | SMILES | EC50 [1] [µM] | Activity [2] [%] | Activity [3] [%] | EC50 [4] [µM] | other results
8 | CC(C)(Oc1ccc(C(=O)c2ccc(Cl)cc2)cc1)C(=O)O [FENOFIBRIC ACID] | > 100 | – | – | – | EC50 [11]: > 100 µM; Activity (Mus musculus [12]): -40%; Activity (Mus musculus [13]): -25%; Activity (Mus musculus [14]): -31%; Activity (Mus musculus [15]): 17%
